Measurements of several laboratories.
Target: Amine oxidase [flavin-containing] B (MAOB, Homo sapiens, UniProt P27338)
Observed: enzyme activity
Action: inhibitor
Sequence (P27338 1-520, as in one of the studies): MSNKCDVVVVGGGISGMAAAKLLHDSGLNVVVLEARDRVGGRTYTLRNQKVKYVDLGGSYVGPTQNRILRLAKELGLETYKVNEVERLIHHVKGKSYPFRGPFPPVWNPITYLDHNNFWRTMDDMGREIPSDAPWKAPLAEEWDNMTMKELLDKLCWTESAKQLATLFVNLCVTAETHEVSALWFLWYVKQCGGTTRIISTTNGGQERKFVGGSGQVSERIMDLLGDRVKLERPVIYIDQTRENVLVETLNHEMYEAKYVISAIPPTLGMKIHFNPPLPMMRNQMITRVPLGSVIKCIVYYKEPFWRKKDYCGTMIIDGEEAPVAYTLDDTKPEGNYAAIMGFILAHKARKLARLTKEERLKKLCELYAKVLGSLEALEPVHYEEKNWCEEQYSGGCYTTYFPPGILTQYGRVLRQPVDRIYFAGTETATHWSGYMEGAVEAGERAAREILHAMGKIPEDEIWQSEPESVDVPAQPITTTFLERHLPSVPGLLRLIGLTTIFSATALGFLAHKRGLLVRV

For `O=C(/C=C/c1ccc(O)cc1)c1ccc(O)cc1O`, the IC50 was 0.51 µM.
For `O=C(O)c1cc(O)c2c(c1)C(=O)c1cc(O)cc(O)c1C2=O`, the IC50 was 31.9 µM.
With `O=c1cc(-c2ccc(O)cc2)oc2c([C@@H]3O[C@H](CO)[C@@H](O)[C@H](O)[C@H]3O)c(O)cc(O)c12` the IC50 was 34.1 µM.
`O=c1[nH]c(-c2ccccc2)cnc1-c1ccccc1` gave an IC50 of 0.14 µM (fluorescence).
`COc1cc(/C=C/C(=O)N2CCC(Cc3ccccc3)CC2)ccc1OC1CCCCC1` has an IC50 of 0.56 µM (fluorescence).
With `COc1cccc(CNc2nc3ccc(C)cc3n3cnnc23)c1` the IC50 was 0.18 µM (fluorescence).
`O=c1c(O)c(-c2ccc(O)c(O)c2)oc2cc(O)ccc12` has an IC50 of greater than 100 µM.
`CCn1c(-c2nc3ccc(C(=O)N4CCCC(N)C4)cc3n2C)cc2ccccc21` (stereo not shown) has an IC50 of 20 µM.
`O=C(Nc1ccc(OC(F)(F)F)cc1)c1cc(Cl)ccc1O` has an IC50 of 0.128 µM.
For `C#CCOc1ccc(/C=C/C(=O)N2CCC(Cc3ccccc3)CC2)cc1OC`, the IC50 was 0.32 µM (fluorescence).
The IC50 of `O=C(c1ccc(O)cc1O)[C@H](O)[C@@H](O)c1ccc(O)cc1` is reported as 29.9 µM.
For `c1ccc2[nH]c(-c3nc4ccccc4[nH]3)nc2c1`, the IC50 was greater than 30 µM (fluorescence).
`O=C1C[C@@H](c2ccc(O)cc2)Oc2cc(O)cc(O)c21` gave an IC50 of 0.27 µM.
With `Cn1c(=O)c2ccc(C(=O)Nc3ccccc3F)nc2n(C)c1=O` the IC50 was 0.061 µM (fluorescence).
With `O=C(Nc1ccc([N+](=O)[O-])cc1Cl)c1cc2ccccc2o1` the IC50 was 0.123 µM.
The IC50 of `COc1ccc(/C=C/C(=O)N2CCC(Cc3ccccc3)CC2)cc1OC` is reported as 1.1 µM (fluorescence).
